From PubChem BioAssay AID623869 (Vanderbilt High Throughput Screening Facility, 2012)
The campaign covered roughly 2,100 compounds. About 75 (4%) were called active.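 Rule for the calls: active = calcium fluorescence trace judged by eye to show a response, as agonist, enhancer of the glutamate response, or inhibitor; inactive = trace judged by eye to show no response.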 What follows is part of a selection rich in actives, with near analogues and random picks from the rest.

Biological target: Metabotropic glutamate receptor 8 (Rattus norvegicus) (UniProt P70579)
Sequence (P70579 whole entry, looked up): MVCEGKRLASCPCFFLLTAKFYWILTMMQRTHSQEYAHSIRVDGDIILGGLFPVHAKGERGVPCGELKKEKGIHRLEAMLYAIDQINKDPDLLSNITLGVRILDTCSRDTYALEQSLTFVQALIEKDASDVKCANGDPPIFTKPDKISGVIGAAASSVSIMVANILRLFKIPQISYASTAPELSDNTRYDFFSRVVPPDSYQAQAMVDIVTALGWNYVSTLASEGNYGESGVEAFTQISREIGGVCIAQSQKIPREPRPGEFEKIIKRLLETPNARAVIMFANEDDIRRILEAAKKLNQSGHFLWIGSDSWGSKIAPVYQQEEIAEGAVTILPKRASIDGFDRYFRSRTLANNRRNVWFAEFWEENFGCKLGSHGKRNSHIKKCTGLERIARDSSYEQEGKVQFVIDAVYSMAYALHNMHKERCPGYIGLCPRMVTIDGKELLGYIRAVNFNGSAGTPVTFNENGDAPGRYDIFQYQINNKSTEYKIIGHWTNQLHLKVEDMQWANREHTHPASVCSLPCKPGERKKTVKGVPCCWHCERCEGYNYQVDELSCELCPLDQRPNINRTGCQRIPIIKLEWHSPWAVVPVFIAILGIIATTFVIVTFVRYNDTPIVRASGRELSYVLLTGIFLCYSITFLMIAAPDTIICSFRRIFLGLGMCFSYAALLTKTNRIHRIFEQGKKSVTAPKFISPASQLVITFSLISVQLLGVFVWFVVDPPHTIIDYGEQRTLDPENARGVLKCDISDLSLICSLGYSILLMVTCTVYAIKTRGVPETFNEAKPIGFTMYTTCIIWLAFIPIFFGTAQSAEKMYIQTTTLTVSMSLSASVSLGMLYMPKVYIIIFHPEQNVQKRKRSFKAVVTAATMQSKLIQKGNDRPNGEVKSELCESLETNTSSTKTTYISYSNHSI
Experiment: rat mGlu8 modulation via Gqi9 calcium signal, confirmation, counter-screen for GIRK activator project, cell-based, HEK293 rmGlu8, Gqi9 chimera, Fluo-4 calcium (AID 623869)
Conditions: HEK293 rmGlu8/Gqi9 calcium flux, Fluo-4 fluorescence; glutamate at EC20 added after compound
Method in brief: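 System – HEK-293 cells stably expressing rat mGlu8, plus transient chimeric Gqi9 · Medium – HEPES-buffered HBSS, pH 7.4 · Also added – EC20 glutamate · Compound – one dose, 20 µM addition solution, 0.2% DMSO · Times – compound 4 min before glutamate, then 2 min recording · Measured by – Fluo-4 calcium fluorescence sampled at 1 Hz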

Row | Compound | outcome
1 | Cc1cc([N+](=O)[O-])ccc1-c1ccc(C2Nc3ccccc3C(=O)N2O)o1 (stereo unspecified) | active; 2
2 | Cc1ccc(C(=O)NNc2nc3ccccc3nc2C(F)(F)F)cc1 | inactive; 0
3 | FC(F)(F)c1cccc(NC(=S)NC2CCCC2)c1 | active; -1
4 | Cc1ccc(-c2csc3ncnc(N4CCN(C(=O)c5ccccc5)CC4)c23)cc1 | inactive; 0
5 | Cc1ccc(NC(=O)CSC(N)=O)cc1Cl | inactive; 0
6 | COc1cc(/C=C(\C#N)C(=O)Nc2cccnc2)ccc1OC(C)C | active; 2
7 | COC(=O)c1ccccc1NC(=S)NC(=O)c1ccc(C)cc1 | inactive; 0
8 | O=C1c2ccccc2NC(c2ccc(-c3ccc(Br)cc3)o2)N1O (stereo unspecified) | inactive; 0
9 | CCCc1cc(-c2n[nH]c(=S)n2CC(C)C)cs1 | inactive; 0
10 | CCn1c(SCC(N)=O)nc2sc3c(c2c1=O)CCCC3 | inactive; 0
11 | Cc1ccccc1C(=O)NC(=S)NCCc1ccccc1 | active; -1
12 | CN(C(=O)CSC1=Nc2ccccc2C2=NC(c3ccccc3)C(=O)N12)C1CCCCC1 (stereo unspecified) | inactive; 0
13 | Cc1oc(-c2ccccc2)nc1CS(=O)CC(=O)O (stereo unspecified) | inactive; 0
14 | COC(=O)c1ccc(C(=O)NC(=S)Nc2nc3c(s2)CCCC3)cc1 | inactive; 0
15 | S=C(Nc1ccc(Cl)cc1)c1nc2ccccc2[nH]1 | inactive; 0
16 | CCn1nc(C(=O)OCC(=O)N2CCc3ccccc32)c2ccccc2c1=O | inactive; 0

Row | Compound | outcome
17 | CCc1nc(SCC(=O)N2CC(=O)Nc3ccccc32)c2c(C)c(C)sc2n1 | inactive; 0
18 | Cc1ccccc1-n1c(SCc2ccccn2)nc2n[nH]c(C)c2c1=N | active; 2
19 | CC(=O)Nc1ccc(SCC(=O)c2cc(C)n(-c3ccccc3F)c2C)cc1 | active; 2
20 | Cc1cc(C)c2nc(SCC(=O)NCCC3=CCCCC3)cc(C)c2c1 | inactive; 0
21 | Cc1cc(C(=O)CSc2n[nH]c(N)n2)c(C)n1-c1cc(F)ccc1F | inactive; 0
22 | Cc1ccccc1OCC(=O)NNC(=S)NC(=O)c1ccco1 | active; 1
23 | O=C1NC(=S)SC1=C1CCCCCC1 | inactive; 0
24 | CCCCN(CCCC)C(=S)NC(=O)C(C)(C)C | inactive; 0
25 | CCc1cccc(NC(=O)CSC2=NS(=O)(=O)c3ccccc32)c1 | inactive; 0
26 | O=C(N/N=C/c1ccccn1)c1ccc(Br)cc1 | inactive; 0
27 | O=C(Nc1nnc(-c2ccc(Cl)cc2)o1)c1nc2ccccc2s1 | inactive; 0
28 | C=COCCNC(=O)Nc1ccc(Cl)c(Cl)c1 | inactive; 4
29 | COc1ccccc1C1=Nn2c(nnc2C2CCCCC2)SC1 | inactive; 0
30 | O=c1c2cc(Cl)ccc2[nH]c(=S)n1Cc1ccco1 | inactive; 0
31 | S=c1[nH]nc(-c2cc3c(s2)-c2ccccc2CC3)o1 | active; -1
